{
  "source": "ChEMBL document CHEMBL1121991",
  "about": "“4-Aroyl-1,3-dihydro-2H-imidazol-2-ones, a new class of cardiotonic agents” (1982)",
  "key": {"[1]": {"system": "Canis familiaris", "assay": "The heart rate was determined after 1.0 mg/kg administration with 20 mg/kg pentobarbital in the dog heart-lung preparation", "assay_type": "functional, Canis lupus familiaris", "procedure,_shortened": "(§1)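 Heart-lung preparation from mongrel dogs anesthetized with pentobarbital 35 mg/kg iv. Failure was induced by adding pentobarbital 20 mg/kg to the blood reservoir, then test agent 1 mg/kg was added. Force, rate, output, stroke volume, left atrial pressure and stroke work were read 10 min later. Five preparations, means ± SE, analysis of variance.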"}, "[2]": {"system": "Canis familiaris", "assay": "The cardiac contractile force was determined after 1.0 mg/kg administration with 20 mg/kg pentobarbital in the dog heart-lung preparation", "assay_type": "functional, Canis lupus familiaris", "procedure,_shortened": "as §1"}, "[3]": {"system": "Canis familiaris", "assay": "The cardiac output was determined after 1.0 mg/kg administration with 20 mg/kg pentobarbital in the dog heart-lung preparation", "assay_type": "functional, Canis lupus familiaris", "procedure,_shortened": "as §1"}, "[4]": {"system": "Canis familiaris", "assay": "(§2) The change in cardiac output was determined after 10 min of 3.0 ug/kg administration in the dog heart-lung preparation", "assay_type": "functional, Canis lupus familiaris", "procedure,_shortened": "(§3)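 Dog heart-lung preparation from mongrel dogs of either sex, 11–19 kg, anesthetized with sodium pentobarbital 35 mg/kg iv. Strain gauge arch on the right ventricle; left atrial pressure by atrial cannula transducer; aortic flow by extracorporeal flow meter. Drug was added to the blood reservoir and measured at 10 min, n = 5–8. Change vs control by paired t test.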"}, "[5]": {"system": "Canis familiaris", "assay": "as §2", "assay_type": "functional, Canis lupus familiaris", "procedure,_shortened": "as §3", "remark": "listed apart in the source"}, "[6]": {"system": "Canis familiaris", "assay": "The change in heart rate was determined after 10 min of 0.3 ug/kg administration in the dog heart-lung preparation", "assay_type": "functional, Canis lupus familiaris", "procedure,_shortened": "as §3"}, "[7]": {"system": "Canis familiaris", "assay": "The change in heart rate was determined after 10 min of 1.0 ug/kg administration in the dog heart-lung preparation", "assay_type": "functional, Canis lupus familiaris", "procedure,_shortened": "as §3"}, "[8]": {"system": "Canis familiaris", "assay": "The change in heart rate was determined after 10 min of 3.0 ug/kg administration in the dog heart-lung preparation", "assay_type": "functional, Canis lupus familiaris", "procedure,_shortened": "as §3"}, "[9]": {"system": "Canis familiaris", "assay": "The change in left atrial pressure after 10 min of 0.3 ug/kg administration in the dog heart-lung preparation", "assay_type": "functional, Canis lupus familiaris, Cardiac atrium", "procedure,_shortened": "as §3"}, "[10]": {"system": "Canis familiaris", "assay": "The change in left atrial pressure was determined after 10 min of 0.3 ug/kg administration in the dog heart-lung preparation", "assay_type": "functional, Canis lupus familiaris, Cardiac atrium", "procedure,_shortened": "as §3"}, "[11]": {"system": "Canis familiaris", "assay": "The change in left atrial pressure was determined after 10 min of 3.0 ug/kg administration in the dog heart-lung preparation", "assay_type": "functional, Canis lupus familiaris, Cardiac atrium", "procedure,_shortened": "as §3"}, "[12]": {"system": "Canis familiaris", "assay": "The change in left atrial pressure was determined after 10 min of 3.0 ug/kg administration in the dog heart-lung preparation.", "assay_type": "functional, Canis lupus familiaris, Cardiac atrium", "procedure,_shortened": "as §3"}, "[13]": {"system": "Canis familiaris", "assay": "The change in cardiac contractile force after 10 min of 3.0 ug/kg administration in the dog heart-lung preparation", "assay_type": "functional, Canis lupus familiaris", "procedure,_shortened": "as §3"}, "[14]": {"system": "Canis familiaris", "assay": "The change in cardiac contractile force after 1 mg/kg iv administration with 0.5 mg/kg, iv propranolol", "assay_type": "functional, Canis lupus familiaris, Heart", "procedure,_shortened": "(§4)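 Anesthetized dogs, N = 6 per group, given test agent 1 mg/kg iv or isoproterenol 0.1 μg/kg iv, with or without propranolol 0.5 mg/kg iv pretreatment. Percent change from control was recorded for contractile force (strain gauge arch) and for mean arterial BP. Values are means ± SE, compared by Student's t test.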"}, "[15]": {"system": "Canis familiaris", "assay": "The change in cardiac contractile force after 1 mg/kg iv administration, activity is expressed as % change.", "assay_type": "functional, Canis lupus familiaris, Heart", "procedure,_shortened": "as §4"}, "[16]": {"system": "Canis familiaris", "assay": "The change in cardiac contractile force was determined after 10 min of 0.3 ug/kg administration in the dog heart-lung preparation", "assay_type": "functional, Canis lupus familiaris", "procedure,_shortened": "as §3"}, "[17]": {"system": "Canis familiaris", "assay": "The change in cardiac contractile force was determined after 10 min of 1.0 ug/kg administration in the dog heart-lung preparation", "assay_type": "functional, Canis lupus familiaris", "procedure,_shortened": "as §3"}, "[18]": {"system": "Canis familiaris", "assay": "The change in cardiac contractile force was determined after 10 min of 3.0 ug/kg administration in the dog heart-lung preparation", "assay_type": "functional, Canis lupus familiaris", "procedure,_shortened": "as §3"}, "[19]": {"system": "Canis familiaris", "assay": "The left atrial pressure was determined after 1.0 mg/kg administration with 20 mg/kg pentobarbital in the dog heart-lung preparation", "assay_type": "functional, Canis lupus familiaris, Cardiac atrium", "procedure,_shortened": "as §1"}, "[20]": {"system": "Canis familiaris", "assay": "The change in mean arterial blood pressure was determined after 1 mg/kg iv administration", "assay_type": "functional, Canis lupus familiaris", "procedure,_shortened": "as §4"}, "[21]": {"system": "Canis familiaris", "assay": "The change in mean arterial blood pressure was determined after 1 mg/kg iv administration with 0.5 mg/kg, iv propranolol", "assay_type": "functional, Canis lupus familiaris", "procedure,_shortened": "as §4"}, "[22]": {"system": "Canis familiaris", "assay": "The stroke volume was determined after 1.0 mg/kg administration with 20 mg/kg pentobarbital in the dog heart-lung preparation", "assay_type": "functional, Canis lupus familiaris", "procedure,_shortened": "as §1"}, "[23]": {"system": "Canis familiaris", "assay": "Stroke work was determined after 1.0 mg/kg administration with 20 mg/kg pentobarbital in the dog heart-lung preparation", "assay_type": "functional, Canis lupus familiaris", "procedure,_shortened": "as §1"}, "[24]": {"system": "Canis familiaris", "assay": "The change in stroke volume after 10 min of 1.0 ug/kg administration in the dog heart-lung preparation", "assay_type": "functional, Canis lupus familiaris", "procedure,_shortened": "as §3"}, "[25]": {"system": "Canis familiaris", "assay": "The change in stroke volume after 10 min of 3.0 ug/kg administration in the dog heart-lung preparation", "assay_type": "functional, Canis lupus familiaris", "procedure,_shortened": "as §3"}, "[26]": {"system": "Canis familiaris", "assay": "The change in stroke volume was determined after 10 min of 0.3 ug/kg administration in the dog heart-lung preparation", "assay_type": "functional, Canis lupus familiaris", "procedure,_shortened": "as §3"}, "[27]": {"system": "Canis familiaris", "assay": "The change in stroke volume was determined after 10 min of 1.0 ug/kg administration in the dog heart-lung preparation", "assay_type": "functional, Canis lupus familiaris", "procedure,_shortened": "as §3"}, "[28]": {"system": "Canis familiaris", "assay": "The change in stroke volume was determined after 10 min of 3.0 ug/kg administration in the dog heart-lung preparation", "assay_type": "functional, Canis lupus familiaris", "procedure,_shortened": "as §3"}, "[29]": {"system": "Canis familiaris", "assay": "Pharmacological activity for Blood pressure, -20% in anesthetized dog was determined after intravenous administration", "assay_type": "functional, Canis lupus familiaris", "procedure,_shortened": "(§5)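 Anesthetized dogs; contractile force recorded by a left-ventricular Walton-Brodie strain gauge arch, heart rate from lead II EKG, plus blood pressure. Stabilized at least 30 min, then at least three iv doses given, one compound per animal, with return to basal between doses. Doses for +30% force, +15% rate and −20% BP were extrapolated from dose-response curves; geometric mean where repeated.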"}, "[30]": {"system": "Canis familiaris", "assay": "Pharmacological activity for heart rate +15% in anesthetized dog was determined after intravenous administration", "assay_type": "functional, Canis lupus familiaris", "procedure,_shortened": "as §5"}, "[31]": {"system": "Canis familiaris", "assay": "Pharmacological activity for Contractile force, +30% in anesthetized dog was determined after intravenous administration", "assay_type": "functional, Canis lupus familiaris", "procedure,_shortened": "as §5"}},
  "note": "“And” between values parts separate entries of the source, which are not always exact repeats. Identical values can stand only once.",
  "data": [
    {"smiles": "COc1ccc(C(=O)c2[nH]c(O)nc2C)cc1", "values": [
      {"measurement": "Heart rate", "setting": "[1]", "result": 151, "unit": "beats min-1"},
      {"measurement": "Cardiac contractile force", "setting": "[2]", "result": 88, "unit": "g"},
      {"measurement": "Cardiac output", "setting": "[3]", "result": 1053, "unit": "mL/min"},
      {"measurement": "Change", "setting": "[4]", "result": 46, "unit": "mL/min"},
      {"measurement": "Change", "setting": "[5]", "result": 4, "unit": "%"},
      {"measurement": "Change", "setting": "[6]", "result": "22% and 14%"},
      {"measurement": "Change", "setting": "[7]", "result": "35% and 23%"},
      {"measurement": "Change", "setting": "[8]", "result": "41% and 28%"},
      {"measurement": "Change", "setting": "[9]", "result": -1.6, "unit": "mmHg"},
      {"measurement": "Change", "setting": "[10]", "result": -49, "unit": "%"},
      {"measurement": "Change", "setting": "[11]", "result": -43, "unit": "%"},
      {"measurement": "Change", "setting": "[12]", "result": -1.1, "unit": "mmHg"},
      {"measurement": "Change", "setting": "[13]", "result": 179, "unit": "%"},
      {"measurement": "Change", "setting": "[14]", "result": 144, "unit": "%"},
      {"measurement": "Change", "setting": "[15]", "result": 127, "unit": "%"},
      {"measurement": "Change", "setting": "[16]", "result": "62% and 88%"},
      {"measurement": "Change", "setting": "[17]", "result": "96.7% and 121%"},
      {"measurement": "Change", "setting": "[18]", "result": 129, "unit": "g"},
      {"measurement": "Left atrial pressure", "setting": "[19]", "result": 2.6, "unit": "mmHg"},
      {"measurement": "Change", "setting": "[20]", "result": -27, "unit": "%"},
      {"measurement": "Change", "setting": "[21]", "result": -33, "unit": "%"},
      {"measurement": "Stroke volume", "setting": "[22]", "result": 7, "unit": "mL"},
      {"measurement": "Stroke work", "setting": "[23]", "result": 7.7, "unit": "g"},
      {"measurement": "Change", "setting": "[24]", "result": -16, "unit": "%"},
      {"measurement": "Change", "setting": "[25]", "result": -18, "unit": "%"},
      {"measurement": "Change", "setting": "[26]", "result": "-0.7% and -10%"},
      {"measurement": "Change", "setting": "[27]", "result": -1.1, "unit": "mL"},
      {"measurement": "Change", "setting": "[28]", "result": -1.2, "unit": "mL"},
      {"measurement": "Equieffective dose", "setting": "[29]", "result": 0.65, "unit": "mg/kg"},
      {"measurement": "Equieffective dose", "setting": "[30]", "result": 0.4, "unit": "mg/kg"},
      {"measurement": "Equieffective dose", "setting": "[31]", "result": 0.16, "unit": "mg/kg"}
    ]}
  ]
}
